In one series the test system is 3T3-L1 cells. In words: Cell viability / cytotoxicity, CCK-8 assay. It is filed as cell-based. Particulars: CCK-8, 48 h. In a few lines: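 3T3-L1 preadipocytes were seeded at 1 × 10^3 cells per well and incubated for 12 h. They were then exposed to varying concentrations of test compound for 48 h. Viability was measured with the CCK-8 kit following the manufacturer's guidelines, reading optical density at 450 nm. Data are means ± SD from triplicate experiments (n = 3), compared by Student's t test at P ≤ 0.05.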
In general terms: Tetrazolium assays rely on reduction of a dye to a coloured formazan, in cell work by metabolically active cells.

For series [1] the following is noted: cited from earlier work.
The test system of the next series is PPARγ. The note with it: cited from earlier work.

The compound `C=C(c1ccc(O)c(Oc2cc3c(cc2OC)CCN(C)[C@@H]3Cc2ccc(OC)cc2)c1)[C@@H]1c2cc(OC)c(OC)cc2CCN1C` [Compound 2, 1R,1′R-neoneferine A] registered a maximum noncytotoxic concentration in the series on 3T3-L1 cells of 15 µM.

Turning to `C=C(c1ccc(O)c(Oc2cc3c(cc2OC)CCN(C)[C@@H]3Cc2ccc(OC)cc2)c1)[C@H]1c2cc(OC)c(OC)cc2CCN1C` [Compound 3, 1R,1′S-neoneferine A], in the series with 3T3-L1 cells, the maximum noncytotoxic concentration stood at 5 µM.

In the case of `C=C(c1ccc(O)c(Oc2cc3c(cc2OC)CCN(C)[C@@H]3Cc2ccc(OC)cc2)c1)[C@@H]1c2cc(O)c(OC)cc2CCN1C` [Compound 4, 1R,1′R-neoisoliensinine A], in the series on 3T3-L1 cells, the maximum noncytotoxic concentration amounted to 10 µM.

Compound `C=C(c1ccc(O)c(Oc2cc3c(cc2OC)CCN(C)[C@@H]3Cc2ccc(OC)cc2)c1)[C@H]1c2cc(O)c(OC)cc2CCN1C` [Compound 5, 1R,1′S-neoisoliensinine A] yielded a maximum noncytotoxic concentration in the series with 3T3-L1 cells of 5 µM.

As to `COc1ccc(C[C@@H]2c3cc(Oc4cc(C[C@@H]5c6cc(OC)c(OC)cc6CCN5C)ccc4O)c(OC)cc3CCN2C)cc1` [Compound 7, neferine], in the series on 3T3-L1 cells, the maximum noncytotoxic concentration was 10 µM. Besides, the “antiadipogenic activity (in words)” value in series [1] is on record as “antiadipogenic activity”. The “PPARγ inhibitory effect (in words)” value with PPARγ is reported as “PPARγ inhibitory effect”.

In turn, `COc1ccc(C[C@@H]2c3cc(Oc4cc(C[C@H]5c6cc(OC)c(OC)cc6CCN5C)ccc4O)c(OC)cc3CCN2C)cc1` [Compound 8, 1′-epi-neferine] gave a maximum noncytotoxic concentration in the series with 3T3-L1 cells of 5 µM.
